Test results from ChEMBL document CHEMBL3797143, “Novel S1P1 receptor agonists - Part 5: From amino-to alkoxy-pyridines” (Eur J Med Chem, 2016).
Activity calls are given as the source filed them. The calls are words filed in the database; no cut-off is given here.

Legend:
Rattus norvegicus [1] = test: Time duration of maximum lymphocyte count reduction in Wistar rat at 10 mg/kg administered via oral gavage; format: functional
Outline: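 Duration of action is the latest sampling time at which maximal lymphocyte-count reduction was still seen. Male Wistar rats received 10 mg/kg orally, and blood lymphocytes were counted before dosing and at 3, 6 and 24 h (later times in some cases). Mean of 6-8 animals.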

[2] = Half life in Wistar rat at 10 mg/kg administered via oral gavage by LC-MS/MS analysis; format: ADME, organism-based; details: in vivo
Outline: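 Oral half-life was calculated from plasma concentrations measured in the lymphocyte-count study, in which male Wistar rats received 10 mg/kg orally. Plasma was prepared from EDTA blood by centrifugation at 3000 g for 10 min at 4 °C.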

[3] = Phototoxicity in Balb/c mouse 3T3 clone A31 cells assessed as AUC of UV spectra between 310 and 350 nm normalized to compound concentration at 0.05 to 100 uM preincubated for 1 hr followed by UVA irradiation measured after 24 hrs by neutral red uptake assay relative to control; format: functional
[4] = Phototoxicity in Balb/c mouse 3T3 clone A31 cells assessed as inhibition of cell viability measured as photo irritancy factor at 0.05 to 100 uM preincubated for 1 hr followed by UVA irradiation measured after 24 hrs by neutral red uptake assay relative to control; format: functional
[5] = target: Sphingosine 1-phosphate receptor 1 (Homo sapiens, UniProt P21453); test: Agonist activity at human recombinant S1PR1 expressed in CHO cell membranes incubated for 30 mins by [35S]GTPgammaS binding assay in presence of GDP; format: functional
Outline: (§1)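 Membranes from CHO cells expressing recombinant human S1P1 or S1P3. Compounds were preincubated with membranes for 30 min at room temperature. Reaction stopped by filtration, membrane-bound 35S-GTPγS counted. Geometric mean of ≥3 independent runs.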

[6] = target: Sphingosine 1-phosphate receptor 3 (Homo sapiens, UniProt Q99500); test: Agonist activity at human recombinant S1PR3 expressed in CHO cell membranes incubated for 30 mins by [35S]GTPgammaS binding assay in presence of GDP; format: functional; outline: as §1
Rattus norvegicus [7] = test: Decrease in peripheral blood lymphocyte count in Wistar rat at 10 mg/kg administered via oral gavage measured after 3 hrs; format: functional; design: scale not given: the % may be the effect or the level left
Outline: (§2)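 Male Wistar rats (RccHan:WIST) were given 10 mg/kg orally by gavage in vehicle containing 5% DMSO. Blood drawn by sublingual vein puncture under isoflurane before dosing and at the listed times after dosing. Lymphocytes counted on a haematology analyser. Results are % change from baseline, mean of 6-8 animals.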

Rattus norvegicus [8] = test: Decrease in peripheral blood lymphocyte count in Wistar rat at 10 mg/kg administered via oral gavage measured after 6 hrs; format: functional; design: scale not given: the % may be the effect or the level left; outline: as §2
Rattus norvegicus [9] = test: Decrease in peripheral blood lymphocyte count in Wistar rat at 10 mg/kg administered via oral gavage measured after 24 hrs; format: functional; design: scale not given: the % may be the effect or the level left; outline: as §2
[10] = Plasma concentration in Wistar rat at 10 mg/kg administered via oral gavage measured after 3 hrs by LC-MS/MS analysis; format: ADME, organism-based
Outline: (§3)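 Male Wistar rats received 10 mg/kg orally by gavage. Blood was drawn at the listed times into EDTA tubes, and plasma was prepared by centrifugation at 3000 g for 10 min at 4 °C. Limit of quantification 3 nM.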

[11] = Plasma concentration in Wistar rat at 10 mg/kg administered via oral gavage measured after 6 hrs by LC-MS/MS analysis; format: ADME, organism-based; outline: as §3
[12] = Plasma concentration in Wistar rat at 10 mg/kg administered via oral gavage measured after 24 hrs by LC-MS/MS analysis; format: ADME, organism-based; outline: as §3
Rattus norvegicus [13] = test: Decrease in peripheral blood lymphocyte count in Wistar rat at 10 mg/kg administered via oral gavage measured after 72 hrs; format: functional; design: scale not given: the % may be the effect or the level left; outline: as §2
Rattus norvegicus [14] = test: Decrease in peripheral blood lymphocyte count in Wistar rat at 10 mg/kg administered via oral gavage measured after 96 hrs; format: functional; outline: as §2

Sequence of Sphingosine 1-phosphate receptor 1 (P21453 whole entry): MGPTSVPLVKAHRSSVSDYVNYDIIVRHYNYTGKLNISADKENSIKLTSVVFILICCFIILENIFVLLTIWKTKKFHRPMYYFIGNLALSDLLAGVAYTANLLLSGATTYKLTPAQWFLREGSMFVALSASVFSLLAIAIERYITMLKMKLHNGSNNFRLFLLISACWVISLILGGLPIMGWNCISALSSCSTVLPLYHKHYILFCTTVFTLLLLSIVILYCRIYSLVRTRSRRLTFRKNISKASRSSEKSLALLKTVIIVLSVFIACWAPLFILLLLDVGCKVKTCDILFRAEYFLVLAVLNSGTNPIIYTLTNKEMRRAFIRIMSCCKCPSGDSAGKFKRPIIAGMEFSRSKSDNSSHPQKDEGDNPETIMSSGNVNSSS
Sequence of Sphingosine 1-phosphate receptor 3 (Q99500 whole entry): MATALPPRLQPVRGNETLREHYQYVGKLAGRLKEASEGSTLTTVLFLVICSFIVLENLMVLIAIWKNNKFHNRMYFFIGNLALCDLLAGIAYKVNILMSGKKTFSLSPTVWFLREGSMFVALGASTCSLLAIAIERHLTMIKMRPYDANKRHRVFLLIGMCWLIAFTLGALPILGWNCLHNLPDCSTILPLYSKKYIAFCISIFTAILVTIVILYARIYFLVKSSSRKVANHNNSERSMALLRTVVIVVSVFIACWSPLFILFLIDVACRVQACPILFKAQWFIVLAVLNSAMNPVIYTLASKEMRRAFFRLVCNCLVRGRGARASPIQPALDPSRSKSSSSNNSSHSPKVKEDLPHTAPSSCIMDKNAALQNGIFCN

Structure (SMILES) | Time (Rattus norvegicus [1]) [h] | half-life [2] [h] | Ratio [3] | Ratio [4] | EC50 [5] [µM] | EC50 [6] [µM] | Activity (Rattus norvegicus [7]) [%] | Activity (Rattus norvegicus [8]) [%] | Activity (Rattus norvegicus [9]) [%] | concentration at 3 h [10] [nM] | concentration at 6 h [11] [nM] | concentration at 24 h [12] [nM] | Activity (Rattus norvegicus [13]) [%] | Activity (Rattus norvegicus [14])
CCc1cc(-c2noc(-c3cc(C4CCCC4)cc(OC)n3)n2)cc(C)c1OC[C@@H](O)CNC(=O)CO | 6 | 5 | 0.09 | 2.1 | 0.0045 | 1.5 | 63 | 75 | -2 | 1790 | 1300 | 100 |  | 
CCc1cc(-c2noc(-c3cc(C)cc(OC4CCCC4)n3)n2)cc(C)c1OC[C@@H](O)CNC(=O)CO | 6 | 4 | 0.1 | 2 | 0.001 | 0.93 | 51 | 58 | -18 | 1610 | 890 | 39 |  | 
CCc1cc(-c2noc(-c3cnc(OC)c(C4CCCC4)c3)n2)cc(C)c1OC[C@@H](O)CNC(=O)CO |  |  |  |  | 0.0015 | 0.017 |  |  |  |  |  |  |  | 
CCc1cc(-c2noc(-c3cc(C)nc(N(CC)CC)c3)n2)cc(C)c1OC[C@@H](O)CNC(=O)CO | 72 |  |  |  |  |  |  |  | 70 |  |  |  | 62 | 
CCc1cc(-c2noc(-c3cc(OC)cc(CC(C)C)n3)n2)cc(C)c1OC[C@@H](O)CNC(=O)CO | 6 |  |  |  | 0.0015 | 1.4 | 58 | 66 | 23 |  |  |  |  | 
CCc1cc(-c2noc(-c3cc(C)nc(C(CC)CC)c3)n2)cc(C)c1OC[C@@H](O)CNC(=O)CO |  |  |  | 1.7 |  |  |  |  |  |  |  |  |  | 
CCc1cc(-c2noc(-c3cc(OC)c(C4CCCC4)cn3)n2)cc(C)c1OC[C@@H](O)CNC(=O)CO | 6 | 4 | 0.02 | 2.1 | 0.0006 | 0.21 | 79 | 86 | 60 | 2520 | 2020 | 71 |  | 
CCc1cc(-c2noc(-c3cnc(OC4CCCC4)c(C)c3)n2)cc(C)c1OC[C@@H](O)CNC(=O)CO | 24 | 16 | 0.02 | 1.4 | 0.0007 | 0.14 | 76 | 85 | 85 | 1140 | 960 | 510 |  | 
CCc1cc(-c2noc(-c3cnc(C4CCCC4)c(OC)c3)n2)cc(C)c1OC[C@@H](O)CNC(=O)CO | 24 | 11 | 0.15 | 7.6 | 0.0003 | 0.071 | 73 | 82 | 84 | 2390 | 2950 | 970 |  | 
CCc1cc(-c2noc(-c3cnc(C)c(OC4CCCC4)c3)n2)cc(C)c1OC[C@@H](O)CNC(=O)CO |  |  |  |  | 0.021 | 0.038 |  |  |  |  |  |  |  | 
CCc1cc(-c2nc(-c3cc(C)c(CCC(=O)NCCO)c(CC)c3)no2)cnc1N(C)C(C)C |  |  |  | >200 |  |  |  |  |  |  |  |  |  | 
CCc1cc(-c2nc(-c3cc(C)c(OC[C@@H](O)CNC(=O)CO)c(CC)c3)no2)cc(OC2CCC2)n1 | 168 |  |  |  | 0.0011 | 0.055 | 72 | 75 | 79 |  |  |  |  | 
CCc1cc(-c2nnc(-c3cc(C)nc(CC(C)C)c3)o2)cc(C)c1OC[C@@H](O)CNC(=O)CO |  |  |  | 1.1 |  |  |  |  |  |  |  |  |  | 
CCc1cc(-c2noc(-c3cc(OC)cc(C4CCCC4)n3)n2)cc(C)c1OC[C@@H](O)CNC(=O)CO | 6 |  | 0 | 2.4 | 0.0007 | 0.8 | 58 | 61 | 30 |  |  |  |  | 
CCc1cc(-c2noc(-c3cc(OC)nc(-c4ccccc4)c3)n2)cc(C)c1OC[C@@H](O)CNC(=O)CO |  |  |  |  | 0.028 | 1.6 |  |  |  |  |  |  |  | 
CCc1cc(-c2nc(-c3cc(C)c(OC[C@@H](O)CO)c(CC)c3)no2)cnc1CC(C)C |  |  |  | 1.6 |  |  |  |  |  |  |  |  |  | 
CCc1cc(-c2noc(-c3cc(C(CC)CC)cc(OC)n3)n2)cc(C)c1OC[C@@H](O)CNC(=O)CO | <3 | 4 |  |  | 0.0011 | 0.18 | 57 | 50 | -10 | 410 | 240 | 12 |  | 
CCc1cc(-c2nc(-c3cc(C)c(OC[C@@H](O)CNC(=O)CO)c(CC)c3)no2)cc(OC2CCCC2)n1 | 24 |  |  |  | 0.0011 | 0.05 | 64 | 71 | 76 |  |  |  |  | Active
CCc1cc(-c2noc(-c3ccc(C4CCCC4)c(OC)n3)n2)cc(C)c1OC[C@@H](O)CNC(=O)CO | 6 | 6 | 0.17 | 6.5 | 0.0014 | 0.92 | 70 | 78 | 23 | 690 | 500 | 61 |  | 
CCc1cc(-c2nnc(-c3cc(C)nc(N(CC)CC)c3)o2)cc(C)c1OC[C@@H](O)CNC(=O)CO |  |  |  | >200 |  |  |  |  |  |  |  |  |  | 
CCc1cc(-c2noc(-c3cc(OC4CCCC4)cc(C)n3)n2)cc(C)c1OC[C@@H](O)CNC(=O)CO | <3 | < 3 | 0 | 1.3 | 0.011 | 1.4 | 50 | 36 | -33 | 1560 | 510 | < 9 |  | 
CCc1cc(-c2noc(-c3cc(OC)cc(C(CC)CC)n3)n2)cc(C)c1OC[C@@H](O)CNC(=O)CO |  |  |  |  | 0.0012 | 0.52 |  |  |  |  |  |  |  | 
CCc1cc(-c2noc(-c3cc(OC)nc(C4CCCCC4)c3)n2)cc(C)c1OC[C@@H](O)CNC(=O)CO | 24 |  |  |  | 0.0073 | 0.69 | 58 | 58 | 72 |  |  |  |  | 33%
